Assay [1] is described as follows: S. cerevisiae growth inhibition in permissive medium (OD615), pilot counter-assay for S. cerevisiae lifespan shortening project, permissive growth control (AID 705;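 active = growth inhibition above 25% in both replicates, a cutoff set 3 SD above the mean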). To be noted: OD615, 24 h, at 10 µM, hits give high values. A digest of the protocol:
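assay system = Saccharomyces cerevisiae strain carrying genetically modified DeaD replicative-lifespan system | medium = SC raffinose/galactose permissive medium | dosing = 10 µM single dose, 0.25% DMSO | schedule = 24 h compound exposure at 30 °C after 4 h pre-growth | measured by = OD at 615 nm | read-out basis = growth inhibition from lowered OD615 after 24 h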

Assay [2] is described as follows: S. cerevisiae growth inhibition in restrictive medium, OD615, pilot screen, restrictive growth control, yeast lifespan reduction project (AID 706;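 active = growth inhibition above a set limit, 3 SD over mean compound inhibition, in both replicates, cut at about 43% in these data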). The following applies: OD615, 48 h, at 10 µM, hits give high values. A digest of the protocol: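 Buffer or medium: CSMM-D glucose medium. Material: genetically modified Saccharomyces cerevisiae, DeaD replicative lifespan assay strain. Times: 48 h compound exposure at 30 °C. Measured by: optical density at 615 nm.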

Assay [3] is described as follows: doxorubicin toxicity protection in MRP-1 cells – H69AR cells, CellTiter-Glo, duplicate, MRP-1 activator project, pilot screen (AID 807;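 active = viability increase at or above a cutoff of the median across tested compounds plus 3 SD, cut at about 8.5% in these data, passing the limit was not always enough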;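 also: compound pretreatment 18-22 h then 72 h combined with doxorubicin; 0% = doxorubicin alone and 100% = vehicle without doxorubicin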). The following applies: H69AR viability with doxorubicin, CellTiter-Glo luminescence; at 10 µM; hits give high values. Background: ATP-based viability assays read luminescence as a measure of living cells.
A short description of assay [4]: viability of HCT116 without oncogenic beta-catenin – human colon tumor cells, pilot screen (AID 823;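 active = cell viability at or below a set limit in both duplicate runs, the limit being the all-compound median minus 4 SD, cut at about 23% in these data, passing the limit was not always enough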;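 also: 0% = wells killed by 20 µM Hyamine and 100% = untreated DMSO cell wells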). To be noted: HCT116 beta-catenin knockout viability, CellTiter-Glo, 60 h; at 10 µM; hits give low values.
Assay [5] in a line: RAM pathway blockade in budding yeast – dse1pr::URA3 reporter, 5-FOA selection, pilot screen (AID 869;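 active = inhibition over a set limit, the all-compound mean plus 3 SD, in both replicate runs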;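 also: 0% = DMSO wells with no growth and 100% = 10 µM 1-NA-PP1 with full growth; RAM network block rescues cells from 5-FOA so hits raise OD615 growth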). The following applies: S. cerevisiae dse1pr::URA3 5-FOA growth, OD615, 2 d; at 10 µM; hits give high values; strain carries analog-sensitive mutant Cbk1 kinase.
Assay [6] in a line: RAM signaling pathway blockade in yeast – S. cerevisiae, Pdr1DBD-CYC8 efflux-inhibited sensitized strain, primary screen (AID 1298).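 Also: 0% = DMSO untreated cells without growth and 100% = 10 µM 1-NA-PP1 full growth; higher means more yeast growth rescued from 5-FOA killing.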 The following applies: S. cerevisiae cbk1-as DSE1-URA3 strain, 5-FOA growth OD615, 2 d; at 50 µM; hits give high values.

Unmarked numbers belong to inactive results. Results filed as inconclusive are left out. Calls of active or inactive are those of the source.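 The calls were made as follows, unless noted: active = RAM network inhibition above 8.4% in each of two replicates, 3 SD over the compound average; inconclusive = above 8.4% inhibition in only one replicate; inactive = 8.4% inhibition or less in each replicate.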

Regarding `CC12COC3(C(=O)Nc4cccnc4)CC1CCC32C` (stereo unspecified), the growth inhibition is -5.62% in assay [1] and 1.04% in assay [2]. Also, the viability increase in assay [3] is -2.08%. Also, the viability (in general, a read-out of living cells in per cent, often relative to untreated cells) in assay [4] is 109%. Besides, in assay [5], the inhibition (commonly the change of the read-out against control, counted positive when it falls) was 1.51%. Besides, the RAM network inhibition in assay [6] is 2.55%.
On to `Clc1cccc(CSc2nnc([C@@H]3CCCN3)o2)c1`, for which the results for the growth inhibition in assay [1] and in assay [2] were -7.24% and -0.015%, respectively. Besides, in assay [3], the viability increase was -3.16%. For the same compound, in assay [4], the viability was 98.9%. In addition, the inhibition in assay [5] was -0.08%. In addition, the RAM network inhibition in assay [6] was 0.26%.
As to `COc1cc2c(cc1OC)C(C(=O)Nc1cccc(C)n1)C(c1cccnc1)N(C)C2=O` (stereo unspecified), the growth inhibition in assay [1] is 8.34%; in assay [2] it was -5.33%. Moreover, in assay [3], the viability increase is -3.94%. For the same compound, the viability in assay [4] was 91.7%. Further, the inhibition in assay [5] was 0.58%. The RAM network inhibition in assay [6] is 6.27%.
In the case of `CCOC(=O)C1=CSC2=NS(=O)(=O)CCN12`, the growth inhibition in assay [1] is 3.57%; in assay [2], -2.12%. Besides, the viability increase in assay [3] is -2.36%. For the same compound, the viability in assay [4] is 97.7%. For the same compound, the inhibition in assay [5] is 2.31%. Also, the RAM network inhibition in assay [6] was -0.32%.
Take `COCC(=O)NC(C)c1nc2ccccc2[nH]1` (stereo unspecified): the growth inhibition in assay [1] is -27.6%; in assay [2] it was -2.47%. For the same compound, the viability increase in assay [3] is -1.7%. The viability in assay [4] was 91.9%. In addition, the inhibition in assay [5] was 0.975%. In assay [6], the RAM network inhibition is 3.95%.
In the case of `Brc1cc(Br)c2ncnc(N3CCCCC3)c2c1`, the growth inhibition is -2.35% in assay [1] and -19.5% in assay [2]. Moreover, the viability increase in assay [3] was -7.95%. The viability in assay [4] is 15.9% (active). Further, in assay [5], the inhibition was 2.7%. For the same compound, the RAM network inhibition in assay [6] was 2.58%.
With `COc1ccc(-c2cc(NCCc3ccncc3)n3ncnc3n2)cc1`, the growth inhibition in assay [1] is -9.14%; in assay [2] it was 14.2%. In addition, the viability increase in assay [3] is -4.7%. Besides, the viability in assay [4] is 95.2%. Further, the inhibition in assay [5] was 0.97%. In addition, in assay [6], the RAM network inhibition was 7.01%.
Regarding `CCOC(=O)N1CCC(NC(=O)C(Cc2ccccc2)NC(=O)C2CCCCC2)CC1` (stereo unspecified), the growth inhibition is -1.7% in assay [1] and 3.73% in assay [2]. Besides, in assay [3], the viability increase was -2.92%. In addition, the viability in assay [4] is 100%. Besides, in assay [5], the inhibition is 0.04%. Besides, the RAM network inhibition in assay [6] was 6.59%.
For `O=C(Nc1cccc(Cl)c1Cl)c1ccncc1`, the growth inhibition is -9.8% in assay [1] and -0.975% in assay [2]. In assay [3], the viability increase is -0.14%. Also, the viability in assay [4] was 103%. Besides, in assay [5], the inhibition is 1.85%. Besides, the RAM network inhibition in assay [6] was 4.88%.
As for `CCOC(=O)N1CCC(NC(=O)C(NC(=O)C2CCCCC2)C(C)C)CC1` (stereo unspecified), the growth inhibition was -6.95% in assay [1] and -2.83% in assay [2]. Further, the viability increase in assay [3] is -1.25%. In addition, the viability in assay [4] is 93%. Moreover, the inhibition in assay [5] is 2%. Further, the RAM network inhibition in assay [6] was 6.39%.
Regarding `O=C(Nc1ccc(Br)cc1Cl)c1cnccn1`, the growth inhibition is 1.88% in assay [1] and -0.415% in assay [2]. Further, the viability increase in assay [3] is -0.71%. The viability in assay [4] was 84.1%. Also, in assay [5], the inhibition is 1.97%. For the same compound, in assay [6], the RAM network inhibition was 2.32%.
For `CCOC(=O)N1CCN(c2nc(SC)nc3sc4c(c23)CC(C)(C)OC4)CC1`, the growth inhibition in assay [1] was 2.38%; in assay [2], -0.985%. In addition, the viability increase in assay [3] is -5.82%. Moreover, the viability in assay [4] was 87.5%. Besides, the inhibition in assay [5] is 0.54%. The RAM network inhibition in assay [6] was 9.5%.
With `CC(=O)c1c(C)n(-c2ccc(N(C)C)cc2)c2ccc(OCC(N)=O)cc12`, the growth inhibition in assay [1] was -8.79%; in assay [2], -6.18%. In addition, the viability increase in assay [3] is -4.87%. Also, the viability in assay [4] is 84.8%. Moreover, in assay [5], the inhibition is 2.3%. Besides, the RAM network inhibition in assay [6] is 6.29%.
For the compound `COc1ccc(NC(=O)C2CCC(C)(C(=O)O)C2(C)C)cc1` (stereo unspecified), the figures for the growth inhibition in assay [1] and in assay [2] were 1% and 3.7%, respectively. In addition, the viability increase in assay [3] was -0.59%. In assay [4], the viability is 96%. Further, the inhibition in assay [5] is 1.27%. Moreover, the RAM network inhibition in assay [6] is 3.75%.
Take `CCN(CC)c1ccc(NC(=O)c2ccc(NC(=O)C3CCCO3)cc2)c(C)c1` (stereo unspecified): the growth inhibition in assay [1] was -6.83%; in assay [2] it was 3.42%. Moreover, in assay [3], the viability increase is 1.38%. Further, the viability in assay [4] is 94.8%. In assay [5], the inhibition was 0.965%. In addition, the RAM network inhibition in assay [6] is 6.65%.
On to `CN1CCc2c(sc3nc(SCC(N)=O)n(-c4ccccc4)c(=O)c23)C1`, for which the results for the growth inhibition in assay [1] and in assay [2] were -17.8% and 9.25%, respectively. Moreover, the viability increase in assay [3] was -0.53%. Moreover, the viability in assay [4] is 84.3%. Besides, the inhibition in assay [5] is 4.08%. Also, the RAM network inhibition in assay [6] was 3.54%.
With `CCCc1nc2n[nH]c(N)c2c2c1CCC2`, the growth inhibition in assay [1] is -24.2%; in assay [2] it was -12.6%. Moreover, in assay [3], the viability increase was -5.25%. For the same compound, in assay [4], the viability was 92%. Also, the inhibition in assay [5] is 0.825%. Moreover, the RAM network inhibition in assay [6] is 0.57%.
Regarding `CCC1CCCCN1C(=O)CSc1nc2c([nH]c3ccccc32)c(=O)n1C` (stereo unspecified), the figures for the growth inhibition in assay [1] and in assay [2] were -5.5% and -4.4%, respectively. Moreover, the viability increase in assay [3] was -8.15%. In assay [4], the viability was 55.7%. For the same compound, in assay [5], the inhibition is 1.36%. Besides, the RAM network inhibition in assay [6] was 3.27%.
As to `CN(C)/C=N/c1c(C#N)cnn1-c1nc2ccccc2s1`, the growth inhibition in assay [1] is -9.66%; in assay [2], 6.79%. In addition, the viability increase in assay [3] is -3.38%. The viability in assay [4] is 102%. In addition, the inhibition in assay [5] was 1.28%. Besides, the RAM network inhibition in assay [6] is 4.53%.
With `CCCCCn1c(=O)[nH]c2cc(C(=O)NCCCN(CC)CC)ccc2c1=O`, the growth inhibition was -20.8% in assay [1] and -0.04% in assay [2]. In assay [3], the viability increase was -4.48%. In assay [4], the viability is 47.3%. Besides, in assay [5], the inhibition is 1.65%. For the same compound, the RAM network inhibition in assay [6] is 3.74%.
With `OCCN1CCN(c2ncnc3c2sc2nc(N4CCOCC4)c4c(c23)CCC4)CC1`, the results for the growth inhibition in assay [1] and in assay [2] were -16.4% and -3.42%, respectively. Also, in assay [3], the viability increase was -7.68%. The viability in assay [4] was 55.3%. Further, in assay [5], the inhibition was 1.13%. Moreover, the RAM network inhibition in assay [6] was 2.39%.

(Values after PubChem BioAssay.)
